Assay results reported in ChEMBL document CHEMBL1127523, “Design and synthesis of side-chain conformationally restricted phenylalanines and their use for structure-activity studies on tachykinin NK-1 receptor” (J Med Chem, 1994).
Starred links: 1 amine or outer side, 2 acyl side, 3 side chain; linkers in the order of their positions; H or OH if unused. Non-standard residues stand in square brackets, D forms with d. Residues, ends and D or L forms follow the SMILES beside them. Gly(9-fluorenyl) = N[C@H](C(=O)O)C1c2ccccc2-c2ccccc21; X1 = O=C([C@@H](N[*:1])C1CCc2ccccc21)[*:2]; Dip = N[C@H](C(=O)O)C(c1ccccc1)c1ccccc1

Tests used:
[1] = organism: Cavia porcellus; test: Effective concentration required for its inhibition of nonspecific binding to guinea pig ileal membranes; assay type: functional
[2] = target: T1, Neuromedin-K receptor (Rattus norvegicus, UniProt P16177); test: Concentration required to inhibit the specific binding of [125I]BH-ELE to Neurokinin-3 (NK-3) receptor in rat brain synaptosomes; assay type: subcellular
T1 sequence (P16177 whole entry): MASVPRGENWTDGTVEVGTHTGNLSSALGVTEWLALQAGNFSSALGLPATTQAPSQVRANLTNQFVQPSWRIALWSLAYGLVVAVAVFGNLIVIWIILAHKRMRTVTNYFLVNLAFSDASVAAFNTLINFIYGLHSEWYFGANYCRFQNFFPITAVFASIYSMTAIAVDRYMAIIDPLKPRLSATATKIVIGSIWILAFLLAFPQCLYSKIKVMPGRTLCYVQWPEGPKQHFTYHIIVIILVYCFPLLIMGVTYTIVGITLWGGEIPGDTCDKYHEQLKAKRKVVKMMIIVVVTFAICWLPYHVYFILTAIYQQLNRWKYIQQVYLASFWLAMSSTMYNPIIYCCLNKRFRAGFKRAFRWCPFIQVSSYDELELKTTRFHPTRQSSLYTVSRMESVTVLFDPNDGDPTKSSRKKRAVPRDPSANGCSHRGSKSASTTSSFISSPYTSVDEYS
Method in brief: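 Rat brain synaptosomes in Krebs-Ringer phosphate buffer with BSA, bacitracin and glucose. Incubated 15 min at 20 °C with 40 pM [125I]BHELE and increasing peptide concentrations, gamma counted. Triplicates, two to eight independent experiments; nonspecific binding defined with eledoisin 10⁻⁶ M. IC50 estimated from Hill plots of titration curves.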

[3] = target: T2, Substance-K receptor (Rattus norvegicus, UniProt P16610); test: Concentration required to inhibit the specific binding of [3H]NKA to Neurokinin-2 (NK-2) receptor in rat duodenum membranes
T2 sequence (P16610 whole entry): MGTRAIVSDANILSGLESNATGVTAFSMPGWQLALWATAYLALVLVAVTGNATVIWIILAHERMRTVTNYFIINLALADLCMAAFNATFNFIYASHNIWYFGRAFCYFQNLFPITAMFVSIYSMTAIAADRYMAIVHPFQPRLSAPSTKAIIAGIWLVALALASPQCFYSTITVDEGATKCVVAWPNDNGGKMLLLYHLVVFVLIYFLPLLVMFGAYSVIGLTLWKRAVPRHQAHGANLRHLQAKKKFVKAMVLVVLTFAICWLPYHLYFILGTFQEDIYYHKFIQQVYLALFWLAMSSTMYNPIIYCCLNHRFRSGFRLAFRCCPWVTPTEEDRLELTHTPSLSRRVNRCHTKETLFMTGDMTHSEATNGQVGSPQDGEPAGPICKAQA

[4] = target: Substance-P receptor (Rattus norvegicus, UniProt P14600); test: Concentration required to inhibit the specific binding of [125I]BH-SP to Neurokinin-1 (NK-1) receptor in rat brain synaptosomes; assay type: subcellular
Chain of Substance-P receptor (P14600 whole entry): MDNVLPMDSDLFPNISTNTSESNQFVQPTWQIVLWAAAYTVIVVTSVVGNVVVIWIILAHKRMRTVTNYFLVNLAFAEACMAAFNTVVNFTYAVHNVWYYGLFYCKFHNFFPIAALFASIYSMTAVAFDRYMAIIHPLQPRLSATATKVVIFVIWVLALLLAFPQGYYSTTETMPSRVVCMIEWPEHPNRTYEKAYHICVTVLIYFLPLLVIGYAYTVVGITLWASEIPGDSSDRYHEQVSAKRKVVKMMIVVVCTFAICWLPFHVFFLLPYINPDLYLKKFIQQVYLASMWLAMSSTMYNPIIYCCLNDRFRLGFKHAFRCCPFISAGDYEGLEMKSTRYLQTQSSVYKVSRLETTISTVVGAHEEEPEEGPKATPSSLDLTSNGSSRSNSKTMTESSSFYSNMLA

[5] = organism: Cavia porcellus; test: Concentration required to inhibit nonspecific binding of [125I]BH-SP to guinea pig ileal membranes; assay type: functional

Row | SMILES | EC50 [1] [nM] | IC50 [2] [nM] | IC50 [3] [nM] | IC50 [4] [nM] | IC50 [5] [nM]
1 | CSCC[C@H](NC(=O)[C@H](CC(C)C)NC(=O)CNC(=O)[C@@H](NC(=O)[C@H](Cc1ccccc1)NC(=O)[C@H](CCC(N)=O)NC(=O)[C@H](CCC(N)=O)NC(=O)[C@@H]1CCCN1C(=O)[C@H](CCCCN)NC(=O)[C@@H]1CCCN1C(=O)[C@@H](N)CCCN=C(N)N)C(C)(C)S(C)(=O)=O)C(N)=O | 1.1 | 190 | 160 | 7.84 | –
2 | CSCC[C@H](NC(=O)[C@H](CC(C)C)NC(=O)CNC(=O)[C@H](Cc1ccccc1)NC(=O)[C@H](NC(=O)[C@H](CCC(N)=O)NC(=O)[C@H](CCC(N)=O)NC(=O)[C@@H]1CCCN1C(=O)[C@H](CCCCN)NC(=O)[C@@H]1CCCN1C(=O)[C@@H](N)CCCN=C(N)N)C1Cc2ccccc2C1)C(N)=O | 4170 | > 10000 | 3900 | 2800 | –
3 | CSCC[C@H](NC(=O)[C@H](CC(C)C)NC(=O)CNC(=O)[C@H](Cc1ccccc1)NC(=O)[C@H](CCc1ccccc1)NC(=O)[C@H](CCC(N)=O)NC(=O)[C@H](CCC(N)=O)NC(=O)[C@@H]1CCCN1C(=O)[C@H](CCCCN)NC(=O)[C@@H]1CCCN1C(=O)[C@@H](N)CCCN=C(N)N)C(N)=O | 5.8 | > 10000 | 1900 | – | 19
4 | CSCC[C@H](NC(=O)[C@H](CC(C)C)NC(=O)CNC(=O)[C@@H](NC(=O)[C@H](Cc1ccccc1)NC(=O)[C@H](CCC(N)=O)NC(=O)[C@H](CCC(N)=O)NC(=O)[C@@H]1CCCN1C(=O)[C@H](CCCCN)NC(=O)[C@@H]1CCCN1C(=O)[C@@H](N)CCCN=C(N)N)C(C)(C)SC)C(N)=O | 1.7 | – | – | – | –
5 | CSCC[C@H](NC(=O)[C@H](CC(C)C)NC(=O)[C@@H]1CCCN1C(=O)[C@@H](NC(=O)[C@H](Cc1ccccc1)NC(=O)[C@H](CCC(N)=O)NC(=O)[C@H](CCC(N)=O)NC(=O)[C@@H]1CCCN1C(=O)[C@H](CCCCN)NC(=O)[C@@H]1CCCN1C(=O)[C@@H](N)CCCN=C(N)N)C1c2ccccc2-c2ccccc21)C(N)=O (H-RPKPQQF[Gly(9-fluorenyl)]PLM-NH2) | 1.7 | 15000 | 1300 | 3.3 | –
6 | CSCC[C@H](NC(=O)[C@H](CC(C)C)NC(=O)CNC(=O)[C@@H](NC(=O)[C@H](Cc1ccccc1)NC(=O)[C@H](CCC(N)=O)NC(=O)[C@H](CCC(N)=O)NC(=O)[C@@H]1CCCN1C(=O)[C@H](CCCCN)NC(=O)[C@@H]1CCCN1C(=O)[C@@H](N)CCCN=C(N)N)C(C)(C)C)C(N)=O | 2.5 | 65 | 9 | 2.6 | –
7 | CSCC[C@H](NC(=O)[C@H](CC(C)C)NC(=O)CNC(=O)[C@H](Cc1ccccc1)NC(=O)[C@@H](NC(=O)[C@H](CCC(N)=O)NC(=O)[C@H](CCC(N)=O)NC(=O)[C@@H]1CCCN1C(=O)[C@H](CCCCN)NC(=O)[C@@H]1CCCN1C(=O)[C@@H](N)CCCN=C(N)N)C1c2ccccc2-c2ccccc21)C(N)=O | 9.5 | 3100 | 690 | 1400 | 110
8 | CSCC[C@H](NC(=O)[C@H](CC(C)C)NC(=O)CNC(=O)[C@H](Cc1ccccc1)NC(=O)[C@@H](NC(=O)[C@H](CCC(N)=O)NC(=O)[C@H](CCC(N)=O)NC(=O)[C@@H]1CCCN1C(=O)[C@H](CCCCN)NC(=O)[C@@H]1CCCN1C(=O)[C@@H](N)CCCN=C(N)N)[C@H]1CCc2ccccc21)C(N)=O | 1.2 | 2200 | 380 | 3.1 | –
9 | CSCC[C@H](NC(=O)[C@H](CC(C)C)NC(=O)CNC(=O)[C@@H](NC(=O)[C@H](Cc1ccccc1)NC(=O)[C@H](CCC(N)=O)NC(=O)[C@H](CCC(N)=O)NC(=O)[C@@H]1CCCN1C(=O)[C@H](CCCCN)NC(=O)[C@@H]1CCCN1C(=O)[C@@H](N)CCCN=C(N)N)C1c2ccccc2-c2ccccc21)C(N)=O | 5.7 | – | – | – | –
10 | CSCC[C@H](NC(=O)[C@H](CC(C)C)NC(=O)CNC(=O)[C@H](Cc1ccccc1)NC(=O)[C@@H](NC(=O)[C@H](CCC(N)=O)NC(=O)[C@H](CCC(N)=O)NC(=O)[C@@H]1CCCN1C(=O)[C@H](CCCCN)NC(=O)[C@@H]1CCCN1C(=O)[C@@H](N)CCCN=C(N)N)C(c1ccccc1)c1ccccc1)C(N)=O | 226 | – | – | – | –
11 | CSCC[C@H](NC(=O)[C@H](CC(C)C)NC(=O)CNC(=O)[C@@H](NC(=O)[C@@H](NC(=O)[C@H](CCC(N)=O)NC(=O)[C@H](CCC(N)=O)NC(=O)[C@@H]1CCCN1C(=O)[C@H](CCCCN)NC(=O)[C@@H]1CCCN1C(=O)[C@@H](N)CCCN=C(N)N)C1CCc2ccccc21)C1c2ccccc2-c2ccccc21)C(N)=O (stereo partly specified) (H-RPKPQQ[X1][Gly(9-fluorenyl)]GLM-NH2) | 3.4 | 450 | 110 | 29 | 7.9
12 | CSCC[C@H](NC(=O)[C@H](CC(C)C)NC(=O)CNC(=O)[C@H](Cc1ccccc1)NC(=O)[C@@H](NC(=O)[C@H](CCC(N)=O)NC(=O)[C@H](CCC(N)=O)NC(=O)[C@@H]1CCCN1C(=O)[C@H](CCCCN)NC(=O)[C@@H]1CCCN1C(=O)[C@@H](N)CCCN=C(N)N)C1Cc2ccccc2C1)C(N)=O | 1300 | > 10000 | 1700 | 2300 | –
13 | CSCC[C@H](NC(=O)[C@H](CC(C)C)NC(=O)[C@@H]1CCCN1C(=O)[C@@H](NC(=O)[C@H](Cc1ccccc1)NC(=O)[C@H](CCC(N)=O)NC(=O)[C@H](CCC(N)=O)NC(=O)[C@@H]1CCCN1C(=O)[C@H](CCCCN)NC(=O)[C@@H]1CCCN1C(=O)[C@@H](N)CCCN=C(N)N)C(c1ccccc1)c1ccccc1)C(N)=O (H-RPKPQQF[Dip]PLM-NH2) | 20 | > 10000 | 6000 | 2500 | 260
14 | CSCC[C@H](NC(=O)[C@H](CC(C)C)NC(=O)CNC(=O)[C@H](CCc1ccccc1)NC(=O)[C@H](Cc1ccccc1)NC(=O)[C@H](CCC(N)=O)NC(=O)[C@H](CCC(N)=O)NC(=O)[C@@H]1CCCN1C(=O)[C@H](CCCCN)NC(=O)[C@@H]1CCCN1C(=O)[C@@H](N)CCCN=C(N)N)C(N)=O | 2.8 | 1900 | 450 | – | 74
15 | CSCC[C@H](NC(=O)[C@H](CC(C)C)NC(=O)CNC(=O)[C@@H](NC(=O)[C@H](Cc1ccccc1)NC(=O)[C@H](CCC(N)=O)NC(=O)[C@H](CCC(N)=O)NC(=O)[C@@H]1CCCN1C(=O)[C@H](CCCCN)NC(=O)[C@@H]1CCCN1C(=O)[C@@H](N)CCCN=C(N)N)[C@@H]1CCc2cc3ccccc3cc21)C(N)=O | 2.8 | 180 | 57 | 28 | –
16 | CSCC[C@H](NC(=O)[C@H](CC(C)C)NC(=O)CNC(=O)[C@H](Cc1ccccc1)NC(=O)[C@@H](NC(=O)[C@H](CCC(N)=O)NC(=O)[C@H](CCC(N)=O)NC(=O)[C@@H]1CCCN1C(=O)[C@H](CCCCN)NC(=O)[C@@H]1CCCN1C(=O)[C@@H](N)CCCN=C(N)N)C1CCc2cc3ccccc3cc21)C(N)=O (stereo partly specified) | 6.9 | 1600 | 120 | 48 | 49
17 | CSCC[C@H](NC(=O)[C@H](CC(C)C)NC(=O)CNC(=O)[C@@H](NC(=O)[C@H](Cc1ccccc1)NC(=O)[C@H](CCC(N)=O)NC(=O)[C@H](CCC(N)=O)NC(=O)[C@@H]1CCCN1C(=O)[C@H](CCCCN)NC(=O)[C@@H]1CCCN1C(=O)[C@@H](N)CCCN=C(N)N)C(c1ccccc1)c1ccccc1)C(N)=O | 15 | – | – | – | 260
18 | CSCC[C@H](NC(=O)[C@H](CC(C)C)NC(=O)CNC(=O)[C@H](Cc1ccccc1)NC(=O)/C(=C\c1ccccc1)NC(=O)[C@H](CCC(N)=O)NC(=O)[C@H](CCC(N)=O)NC(=O)[C@@H]1CCCN1C(=O)[C@H](CCCCN)NC(=O)[C@@H]1CCCN1C(=O)[C@@H](N)CCCN=C(N)N)C(N)=O | 8.4 | 11700 | 950 | – | –
19 | CSCC[C@H](NC(=O)[C@H](CC(C)C)NC(=O)[C@@H]1CCCN1C(=O)[C@H](Cc1ccccc1)NC(=O)[C@H](Cc1ccccc1)NC(=O)[C@H](CCC(N)=O)NC(=O)[C@H](CCC(N)=O)NC(=O)[C@@H]1CCCN1C(=O)[C@H](CCCCN)NC(=O)[C@@H]1CCCN1C(=O)[C@@H](N)CCCN=C(N)N)C(N)=O | 2 | > 10000 | > 10000 | 2.9 | –
20 | CSCC[C@H](NC(=O)[C@H](CC(C)C)NC(=O)CNC(=O)[C@H](Cc1ccccc1)NC(=O)/C(=C/c1ccccc1)NC(=O)[C@H](CCC(N)=O)NC(=O)[C@H](CCC(N)=O)NC(=O)[C@@H]1CCCN1C(=O)[C@H](CCCCN)NC(=O)[C@@H]1CCCN1C(=O)[C@@H](N)CCCN=C(N)N)C(N)=O | 3100 | > 10000 | 4900 | – | –
